HSF1 activator: HSF-1 activators, primary screen, NIH3T3-HGL cells, MG132 stress, luminescence, single point. NIH3T3-HGL HSF-1 luciferase reporter, 8 h; 100% = twice DMSO control signal. activation, % at 9 µM. 1.7% of 300,000 active. AID 504408, 2011;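 active means mean replicate activation of at least 50% with a set share of replicates each reaching 50%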;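 further: 0% = median of the neutral control wells and 100% = twice that signal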
HSF1 inhib: HSF1 inhibitors in luciferase reporter cells, primary screen, cell-based, NIH3T3, luminescence; NIH3T3-HGL HSE-luciferase, MG132-induced, luminescence 8 h; hits give low values; activity change, negative = inhibition, % at 7.5 µM (by protocol); 0.77% of 300,000 active;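 active means more than half of replicate wells show activity change below -50%, luminescence cut by over half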;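 further: luciferase reports HSF-1 transcriptional activity via heat shock element; 0% = median of DMSO wells and -100% = zero luminescence signal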
Calb FLC: C. albicans growth inhibition with fluconazole, primary screen, CaCi-2 strain, Alamar Blue fluorescence; C. albicans CaCi-2 + fluconazole, 48 h; growth inhibition, % (no concentration beside the values); 0.57% of 300,000 active; AID 1979, 2009;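 active means growth inhibition above about 58% in most replicates, limit read from the data, passing the limit was not always enough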;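 further: all wells also contain fluconazole at 8 µg/ml as a sub-toxic cotreatment; 0% = median of DMSO wells and 100% = median of geldanamycin control wells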
T cruzi repl: inhibitors of intracellular T. cruzi growth, primary screen, luminescence, NIH3T3 host cells; T. cruzi beta-gal in NIH3T3, 90 h; inhibition, % (test concentration not listed); 1.4% of 300,000 active;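 active means mean inhibition across valid replicates above about 55%, limit read from the data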;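 further: signal also drops with host cell toxicity which is not excluded here; 0% = plate median of DMSO wells and 100% = zero luminescence signal; higher percent means less beta-gal luminescence so fewer parasites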
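Read-out: Parasite load inhibition, % | Test system: Mouse NIH/3T3 fibroblasts infected with β-gal-expressing T. cruzi Tulahuen C4 | Amount: 5,000 cells/well | Medium: DMEM, 2% fetal bovine serum | Signal: GalScreen β-gal luminescence, detergent lysis, 60 min | Timing: 3 h attach, ≥90 h co-culture | Also added: Tulahuen C4 trypomastigotes, 5000/well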
HIF activator: HIF pathway transcriptional activators, primary screen, cell-based, U2OS HRE-luciferase, luminescence. 0.32% of 300,000 active. activation, % at 7.5 µM (by protocol). U2OS HRE-luciferase reporter; normalized: DMSO 0%, desferrioxamine 100%;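 active means mean activation of at least 10% of the iron chelator positive control signal, with at least half of replicates also reaching 10%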
Active calls of the source: *; . = no result given. Only some compounds are listed: those with a hit (about 4.4% of all), similar ones and a draw of the others.

SMILES	HSF1 activator	HSF1 inhib	Calb FLC	T cruzi repl	HIF activator
O=C(OCCCN1CCOCC1)c1ccc(O)c(O)c1	-73	-65*	-2	-6	0
O=C(CN1CCN(C(=O)C2CCCO2)CC1)Nc1cc(Cl)ccc1Cl (stereo not given)	-3	-7	7	-4	0
COc1ccc(-c2cc(=Nc3ccc(C(=O)O)cc3)c3cc(C)ccc3o2)cc1	57*	20	-4	16	1
CCCOc1ccc(C(=O)NNC(=S)NC(=O)CC)cc1	-52	-48	85*	35	0
CN(C)C(CNC(=O)CCS(=O)(=O)c1ccccc1)c1ccccc1 (stereo not given)	-11	3	-1	4	0
COc1ccc(/C=C/c2nnc(NC(C)=O)s2)cc1	57*	30	5	-23	4
CC(C)(C)c1ccc(C(=O)O/N=C(\N)c2ccccc2)cc1	-95	-93*	-4	39	-56
COc1cccc(C2=Nn3c(nnc3-c3ccccc3O)SC2)c1	11	2	6	13	-1
CCOC(=O)c1c(NC(=O)CSc2nnc(-c3ccncc3)n2Cc2ccco2)sc(C)c1C	-12	2	21	70*	0
O=C(COC(=O)c1oc2ccccc2c1COc1ccccc1)NCCN1C(=O)CSC1=O	-10	10	4	-6	2
CON/C=C(\C=Nc1ccc(Cl)cc1Cl)c1ncc(C(F)(F)F)cc1Cl	-8	-4	94*	-10	0
CCn1c(=O)n(CC)c2cc(N3CCCC3)c(NC(=O)c3cc(Br)ccc3OC)cc21	6	2	25	64*	0
O=C(N/N=C/c1ccc([N+](=O)[O-])o1)c1cc(-c2cccc(Br)c2)nc2ccccc12	41	49	29	63*	0
CCOC(=O)c1cnc(Nc2nc3ccccc3o2)nc1CSc1ncccn1	-17	-5	-1	7	2
CCC(=O)c1cc(F)c(N2CCN(S(=O)(=O)c3ccc(C)cc3)CC2)cc1C	10	5	-5	59*	0
O=C(/C=C/c1nc2ccccc2s1)N1CCCCCC1	75*	32	-10	9	2
O=S(=O)(c1ccc(Cl)cc1)N1CCSC1c1ccco1 (stereo not given)	.	.	-44	5	0
CC(NC(=O)CN1CCN(Cc2cccc(F)c2)CC1)c1ccccc1 (stereo not given)	6	1	-5	11	0
O=C(N/N=C/c1cc(Cl)ccc1O)c1cccnc1	-21	-22	20	0	3
CCN(C(=O)c1ccc(S(=O)(=O)N2CCOCC2)cc1)C1CCS(=O)(=O)C1 (stereo not given)	-7	-1	13	1	-7
CC(=O)Nc1ccc(NC(=O)CCCN2C(=O)c3ccccc3C2=O)cc1	-6	-4	108*	-14	0
CSc1ncc(C(=O)Nc2ccc(C(C)=O)cc2)c(C)n1	9	2	2	-9	3
CCn1cc(CNC(=O)C2CCC(=O)N(Cc3ccc(Cl)cc3)C2)cn1 (stereo not given)	-16	-3	0	-14	0
CCN1CCN(C(=O)c2ccc(CSc3ccc(C)cc3)cc2)CC1	20	1	98*	35	0
CCc1ccc2[nH]c(O)c(N=Nc3nc(-c4ccccc4)cs3)c2c1	-91	-89*	7	33	0
O=C1CC2(CCN(S(=O)(=O)c3ccccc3F)CC2)Oc2ccccc21	8	0	5	0	-1
Cc1ccc2cc3cc(C(=O)NCc4ccco4)oc3nc2c1	64*	28	-4	-10	2
COc1ccc(-c2cc(C(=O)Nc3cccc(Cl)c3)no2)cc1	28	14	2	1	3
CC(=O)N1CCc2cc(S(=O)(=O)N3CCc4ccccc43)ccc21	0	-1	13	18	0
C/C(CC(=O)Nc1cc(Cl)ccc1C)=N\NC(=O)C(=O)N1CCCC1	14	18	-1	-2	0
